Laboratory results published in ChEMBL document CHEMBL3751694, “1-Piperazinylphthalazines as potential VEGFR-2 inhibitors and anticancer agents: Synthesis and in vitro biological evaluation” (Eur J Med Chem, 2016).

How the values were obtained:
Format in all cases: functional
[1] = Growth inhibition of human BT549 cells at 10 uM after 48 hrs by SRB method; conditions: BT-549, 48 h, read-out: GI
In short: (§1)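 NCI 56-line primary screen at a single 10^-5 M concentration. Cells grown in RPMI 1640 with 5% FBS and 2 mM L-glutamine, plated at 5000–40,000 cells/well, then preincubated for 24 h. Exposure was 48 h at 37 °C and 5% CO2. Adherent cells were fixed with cold TCA at 10% final, suspension cells at 16%. Staining used 0.4% SRB, read at 515 nm. Results are % growth inhibition relative to control.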

[2] = test system: MCF7; assay: Growth inhibition of human MCF7 cells at 10 uM after 48 hrs by SRB method; conditions: MCF7, 48 h, read-out: GI; in short: as §1
[3] = Growth inhibition of human PC3 cells at 10 uM after 48 hrs by SRB method; conditions: PC-3, 48 h, read-out: GI; in short: as §1
[4] = Growth inhibition of human UO31 cells at 10 uM after 48 hrs by SRB method; conditions: UO-31, 48 h, read-out: GI
In short: (§2)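 NCI 56-line screen, single-dose primary assay at 10^-5 M. Cells grown in RPMI 1640 with 5% FBS and 2 mM L-glutamine, plated at 5000–40,000 cells/well and held 24 h at 37 °C, 5% CO2 before drug addition. Compound was given from DMSO stock, exposure 48 h, then TCA fixation and SRB staining with absorbance at 515 nm. % growth is taken relative to time-zero and untreated controls.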

[5] = Growth inhibition of human TK10 cells at 10 uM after 48 hrs by SRB method; conditions: TK-10, 48 h, read-out: GI; in short: as §2
[6] = test system: SN12C; assay: Growth inhibition of human SN12C cells at 10 uM after 48 hrs by SRB method; conditions: read-out: GI; in short: as §1
[7] = test system: ACHN; assay: Growth inhibition of human ACHN cells at 10 uM after 48 hrs by SRB method; conditions: read-out: GI; in short: as §1
[8] = test system: A498; assay: Growth inhibition of human A498 cells at 10 uM after 48 hrs by SRB method; conditions: A498, 48 h, read-out: GI; in short: as §1
[9] = test system: NCI/ADR-RES; assay: Growth inhibition of human NCI/ADR-RES cells at 10 uM after 48 hrs by SRB method; conditions: read-out: GI; in short: as §1
[10] = Growth inhibition of human OVCAR8 cells at 10 uM after 48 hrs by SRB method; conditions: OVCAR-8, 48 h, read-out: GI; in short: as §1
[11] = Growth inhibition of human UACC62 cells at 10 uM after 48 hrs by SRB method; conditions: UACC-62, 48 h, read-out: GI; in short: as §2
[12] = Growth inhibition of human UACC257 cells at 10 uM after 48 hrs by SRB method; conditions: UACC-257, 48 h, read-out: GI; in short: as §2
[13] = test system: SK-MEL-5; assay: Growth inhibition of human SK-MEL-5 cells at 10 uM after 48 hrs by SRB method; conditions: SK-MEL-5, 48 h, read-out: GI; in short: as §1
[14] = test system: SK-MEL-2; assay: Growth inhibition of human SK-MEL-2 cells at 10 uM after 48 hrs by SRB method; conditions: SK-MEL-2, 48 h, read-out: GI; in short: as §1
[15] = test system: M14; assay: Growth inhibition of human M14 cells at 10 uM after 48 hrs by SRB method; conditions: M14, 48 h, read-out: GI; in short: as §1
[16] = test system: HT-29; assay: Growth inhibition of human HT-29 cells at 10 uM after 48 hrs by SRB method; conditions: HT-29, 48 h, read-out: GI; in short: as §1
[17] = Growth inhibition of human HCT15 cells at 10 uM after 48 hrs by SRB method; conditions: HCT-15, 48 h, read-out: GI; in short: as §1
[18] = Growth inhibition of human HCT116 cells at 10 uM after 48 hrs by SRB method; conditions: HCT-116, 48 h, read-out: GI; in short: as §1
[19] = Growth inhibition of human COLO205 cells at 10 uM after 48 hrs by SRB method; conditions: COLO 205, 48 h, read-out: GI; in short: as §1
[20] = test system: NCI-H522; assay: Growth inhibition of human NCI-H522 cells at 10 uM after 48 hrs by SRB method; conditions: NCI-H522, 48 h, read-out: GI; in short: as §1
[21] = test system: NCI-H460; assay: Growth inhibition of human NCI-H460 cells at 10 uM after 48 hrs by SRB method; conditions: NCI-H460, 48 h, read-out: GI; in short: as §1
[22] = test system: NCI-H226; assay: Growth inhibition of human NCI-H226 cells at 10 uM after 48 hrs by SRB method; conditions: NCI-H226, 48 h, read-out: GI; in short: as §1
[23] = Growth inhibition of human HOP92 cells at 10 uM after 48 hrs by SRB method; conditions: HOP-92, 48 h, read-out: GI; in short: as §1
[24] = test system: A549; assay: Growth inhibition of human A549 cells at 10 uM after 48 hrs by SRB method; conditions: A549, 48 h, read-out: GI; in short: as §1
[25] = test system: SR; assay: Growth inhibition of human SR cells at 10 uM after 48 hrs by SRB method; conditions: read-out: GI; in short: as §1
[26] = Growth inhibition of human […] cells at 10 uM after 48 hrs by SRB method; conditions: read-out: GI; in short: as §1
[27] = Growth inhibition of human MOLT4 cells at 10 uM after 48 hrs by SRB method; conditions: MOLT-4, 48 h, read-out: GI; in short: as §1
[28] = test system: K562; assay: Growth inhibition of human K562 cells at 10 uM after 48 hrs by SRB method; conditions: K562, 48 h, read-out: GI; in short: as §1
[29] = Growth inhibition of human HL-60(TB) cells at 10 uM after 48 hrs by SRB method; conditions: HL-60, 48 h, read-out: GI
In short: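 NCI single-dose primary screen at 10^-5 M, 48 h exposure. Cells grown in RPMI 1640 with 5% FBS and 2 mM L-glutamine. Suspension cells fixed in situ with TCA (final 16%), stained with SRB, absorbance read at 515 nm. Percent growth inhibition calculated against time-zero and untreated control plates.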

[30] = test system: CCRF-CEM; assay: Growth inhibition of human CCRF-CEM cells at 10 uM after 48 hrs by SRB method; conditions: read-out: GI; in short: as §1
[31] = test system: T47D; assay: Growth inhibition of human T47D cells at 10 uM after 48 hrs by SRB method; conditions: read-out: GI; in short: as §2
[32] = test system: MDA-MB-468; assay: Growth inhibition of human MDA-MB-468 cells at 10 uM after 48 hrs by SRB method; conditions: MDA-MB-468, 48 h, read-out: GI; in short: as §1
[33] = test system: MDA-MB-231; assay: Growth inhibition of human MDA-MB-231 cells at 10 uM after 48 hrs by SRB method; conditions: MDA-MB-231, 48 h, read-out: GI; in short: as §1
[34] = Growth inhibition of human Caki1 cells at 10 uM after 48 hrs by SRB method; conditions: CAKI-1, 48 h, read-out: GI; in short: as §1
[35] = test system: 786-0; assay: Growth inhibition of human 786-0 cells at 10 uM after 48 hrs by SRB method; conditions: 786-0, 48 h, read-out: GI; in short: as §1
[36] = Growth inhibition of human SF268 cells at 10 uM after 48 hrs by SRB method; conditions: SF-268, 48 h, read-out: GI; in short: as §1
[37] = test system: KM12; assay: Growth inhibition of human KM12 cells at 10 uM after 48 hrs by SRB method; conditions: KM12, 48 h, read-out: GI; in short: as §1
[38] = Growth inhibition of human OVCAR4 cells at 10 uM after 48 hrs by SRB method; conditions: OVCAR-4, 48 h, read-out: GI; in short: as §1
[39] = Growth inhibition of human OVCAR3 cells at 10 uM after 48 hrs by SRB method; conditions: OVCAR-3, 48 h, read-out: GI; in short: as §1
[40] = test system: MDA-MB-435; assay: Growth inhibition of human MDA-MB-435 cells at 10 uM after 48 hrs by SRB method; conditions: MDA-MB-435, 48 h, read-out: GI; in short: as §1
[41] = Growth inhibition of human SF295 cells at 10 uM after 48 hrs by SRB method; conditions: SF-295, 48 h, read-out: GI; in short: as §1

O=C(CN1CCN(c2nnc(-c3ccccc3)c3ccccc23)CC1)Nc1nc(-c2ccccc2)cs1
inhibition of growth at 10 µM [1]: 40%
inhibition of growth at 10 µM [2]: 53%
inhibition of growth at 10 µM [3]: 62%
inhibition of growth at 10 µM [4]: 90%
inhibition of growth at 10 µM [5]: 30%
inhibition of growth at 10 µM [6]: 32%
inhibition of growth at 10 µM [7]: 31%
inhibition of growth at 10 µM [8]: 54%
inhibition of growth at 10 µM [9]: 45%
inhibition of growth at 10 µM [10]: 44%
inhibition of growth at 10 µM [11]: 44%
inhibition of growth at 10 µM [12]: 48%
inhibition of growth at 10 µM [13]: 77%
inhibition of growth at 10 µM [14]: 40%
inhibition of growth at 10 µM [15]: 44%
inhibition of growth at 10 µM [16]: 34%
inhibition of growth at 10 µM [17]: 51%
inhibition of growth at 10 µM [18]: 38%
inhibition of growth at 10 µM [19]: 54%
inhibition of growth at 10 µM [20]: 58%
inhibition of growth at 10 µM [21]: 45%
inhibition of growth at 10 µM [22]: 38%
inhibition of growth at 10 µM [23]: 47%
inhibition of growth at 10 µM [24]: 48%
inhibition of growth at 10 µM [25]: 57%
inhibition of growth at 10 µM [26]: 56%
inhibition of growth at 10 µM [27]: 70%
inhibition of growth at 10 µM [28]: 50%
inhibition of growth at 10 µM [29]: 50%
inhibition of growth at 10 µM [30]: 53%
inhibition of growth at 10 µM [31]: 85%
inhibition of growth at 10 µM [32]: 59%
inhibition of growth at 10 µM [33]: 38%

CCOC(=O)c1sc(NC(=O)CN2CCN(c3nnc(-c4ccccc4)c4ccccc34)CC2)nc1C
inhibition of growth at 10 µM [1]: 33%
inhibition of growth at 10 µM [3]: 57%
inhibition of growth at 10 µM [4]: 46%
inhibition of growth at 10 µM [5]: 36%
inhibition of growth at 10 µM [34]: 35%
inhibition of growth at 10 µM [8]: 37%
inhibition of growth at 10 µM [35]: 31%
inhibition of growth at 10 µM [10]: 33%
inhibition of growth at 10 µM [11]: 34%
inhibition of growth at 10 µM [13]: 33%
inhibition of growth at 10 µM [15]: 32%
inhibition of growth at 10 µM [36]: 32%
inhibition of growth at 10 µM [37]: 30%
inhibition of growth at 10 µM [16]: 50%
inhibition of growth at 10 µM [17]: 44%
inhibition of growth at 10 µM [19]: 34%
inhibition of growth at 10 µM [20]: 64%
inhibition of growth at 10 µM [23]: 38%
inhibition of growth at 10 µM [24]: 33%
inhibition of growth at 10 µM [25]: 64%
inhibition of growth at 10 µM [26]: 53%
inhibition of growth at 10 µM [27]: 59%
inhibition of growth at 10 µM [28]: 34%
inhibition of growth at 10 µM [29]: 43%
inhibition of growth at 10 µM [30]: 34%
inhibition of growth at 10 µM [31]: 68%
inhibition of growth at 10 µM [32]: 49%
inhibition of growth at 10 µM [33]: 49%

O=C(CN1CCN(c2nnc(-c3ccccc3)c3ccccc23)CC1)Nc1nc(-c2ccc(Cl)cc2)cs1
inhibition of growth at 10 µM [2]: 44%
inhibition of growth at 10 µM [3]: 56%
inhibition of growth at 10 µM [4]: 50%
inhibition of growth at 10 µM [5]: 41%
inhibition of growth at 10 µM [6]: 30%
inhibition of growth at 10 µM [34]: 41%
inhibition of growth at 10 µM [8]: 52%
inhibition of growth at 10 µM [35]: 30%
inhibition of growth at 10 µM [9]: 39%
inhibition of growth at 10 µM [10]: 37%
inhibition of growth at 10 µM [38]: 30%
inhibition of growth at 10 µM [39]: 31%
inhibition of growth at 10 µM [11]: 36%
inhibition of growth at 10 µM [12]: 45%
inhibition of growth at 10 µM [13]: 56%
inhibition of growth at 10 µM [14]: 31%
inhibition of growth at 10 µM [40]: 31%
inhibition of growth at 10 µM [41]: 38%
inhibition of growth at 10 µM [36]: 32%
inhibition of growth at 10 µM [16]: 32%
inhibition of growth at 10 µM [18]: 38%
inhibition of growth at 10 µM [19]: 32%
inhibition of growth at 10 µM [20]: 47%
inhibition of growth at 10 µM [22]: 31%
inhibition of growth at 10 µM [23]: 31%
inhibition of growth at 10 µM [24]: 45%
inhibition of growth at 10 µM [25]: 53%
inhibition of growth at 10 µM [26]: 58%
inhibition of growth at 10 µM [27]: 64%
inhibition of growth at 10 µM [28]: 60%
inhibition of growth at 10 µM [29]: 45%
inhibition of growth at 10 µM [30]: 38%
inhibition of growth at 10 µM [31]: 65%
inhibition of growth at 10 µM [32]: 66%
